Measurements taken from ChEMBL document CHEMBL3085676, “Self-assembly to function: design, synthesis, and broad spectrum antimicrobial properties of short hybrid E-vinylogous lipopeptides” (J Med Chem, 2013).
Values after ≈ are worked out from the molar mass of the structure shown. Active and inactive are the calls of the source. The rule behind the calls is not given here.

Tested on: Escherichia coli
Test: Antibacterial activity against Escherichia coli K-12 NCIM 2563 assessed as disruption of cell membrane at 50 uM after 1 hr by atomic force microscopic analysis
Type: functional, organism-based
Conditions: not given
Outline: (§1)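 E. coli grown in MHB and C. albicans in potato dextrose broth were pelleted and resuspended in deionized water. Cells incubated with 50 µM peptide at 37 °C for 1 h, dried 30 min at 25 °C on poly-L-lysine glass, and imaged by AFM in intermittent contact mode. Peptide-free cells served as control.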

Compound	Activity
CCCCCCCCCCCC(=O)N[C@H](/C=C/C(=O)N[C@@H](CCCCN)C(=O)N[C@H](/C=C/C(=O)N[C@@H](CCCCN)C(N)=O)Cc1ccccc1)Cc1ccccc1	Active

Tested on: Klebsiella pneumoniae
Test: Antibacterial activity against Klebsiella pneumoniae NCIM 2957 after 18 to 20 hrs by broth dilution assay
Type: functional
Conditions: not given
Outline: (§2)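 Two-fold serial dilutions in Mueller-Hinton broth, run in triplicate. Overnight 37 °C cultures diluted to 10⁶ CFU/mL and added 1:1 to the peptide, then incubated at 37 °C for 18-20 h. Growth was read as absorbance at 492 nm against no-peptide controls. MIC taken as the lowest concentration giving complete inhibition or killing. Reproducible across three independent triplicates.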

MIC [mg/L]	Compound
25 (≈ 31.2 µM)	CCCCCCCCCCCC(=O)N[C@H](/C=C/C(=O)N[C@@H](CCCCN)C(=O)N[C@H](/C=C/C(=O)N[C@@H](CCCCN)C(N)=O)Cc1ccccc1)Cc1ccccc1

Tested on: Saccharomyces cerevisiae
Test: Antifungal activity against Saccharomyces cerevisiae NCIM 3454 after 48 to 72 hrs
Type: functional
Conditions: not given
Outline: (§3)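 Peptide in water was serially diluted two-fold in potato dextrose broth and mixed 1:1 with yeast suspension at 2×10³ CFU/ml. Incubated at 25 °C for 48-72 h, with growth read as absorbance at 620 nm against a peptide-free culture. MIC was the lowest concentration giving complete growth inhibition. Run in triplicate.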

MIC [mg/L]	Compound
6.25 (≈ 7.79 µM)	CCCCCCCCCCCC(=O)N[C@H](/C=C/C(=O)N[C@@H](CCCCN)C(=O)N[C@H](/C=C/C(=O)N[C@@H](CCCCN)C(N)=O)Cc1ccccc1)Cc1ccccc1

Tested on: not listed separately
Test: Hemolytic activity in human RBC after 1 hr
Type: ADME, cell-based
Conditions: erythrocyte
Outline: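 Fresh EDTA-collected human RBCs washed four times in Tris-buffered saline (10 mM Tris, 150 mM NaCl, pH 7.2) and used at 4% v/v, mixed 1:1 with two-fold serially diluted peptide (top 100 µg/ml before mixing). Incubated at 37 °C for 1 h and centrifuged; supernatant hemoglobin read at 540 nm. Buffer and 1% Triton-X served as negative and positive controls. Percent hemolysis = (A−A_N)/(A_P−A_N)×100. Run in duplicate.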

Compound	HD10 [µg/mL]
CCCCCCCCCCCC(=O)N[C@H](/C=C/C(=O)N[C@@H](CCCCN)C(=O)N[C@H](/C=C/C(=O)N[C@@H](CCCCN)C(N)=O)Cc1ccccc1)Cc1ccccc1	< 1.56

Tested on: Candida albicans
Test: Antifungal activity against Candida albicans NCIM 3471 after 48 to 72 hrs
Type: functional
Conditions: not given
Outline: as §3

MIC [mg/L]	Compound
3.12 (≈ 3.89 µM)	CCCCCCCCCCCC(=O)N[C@H](/C=C/C(=O)N[C@@H](CCCCN)C(=O)N[C@H](/C=C/C(=O)N[C@@H](CCCCN)C(N)=O)Cc1ccccc1)Cc1ccccc1

Tested on: Nakaseomyces glabratus
Test: Antifungal activity against Candida glabrata NCIM 3237 after 48 to 72 hrs
Type: functional
Conditions: not given
Outline: as §3

MIC [mg/L]	Compound
6.25 (≈ 7.79 µM)	CCCCCCCCCCCC(=O)N[C@H](/C=C/C(=O)N[C@@H](CCCCN)C(=O)N[C@H](/C=C/C(=O)N[C@@H](CCCCN)C(N)=O)Cc1ccccc1)Cc1ccccc1

Tested on: Salmonella typhimurium
Test: Antibacterial activity against Salmonella typhimurium NCIM 2501 after 18 to 20 hrs by broth dilution assay
Type: functional, Salmonella enterica subsp. enterica serovar Typhimurium
Conditions: Salmonella enterica
Outline: as §2

MIC [mg/L]	Compound
25 (≈ 31.2 µM)	CCCCCCCCCCCC(=O)N[C@H](/C=C/C(=O)N[C@@H](CCCCN)C(=O)N[C@H](/C=C/C(=O)N[C@@H](CCCCN)C(N)=O)Cc1ccccc1)Cc1ccccc1

Tested on: Pseudomonas aeruginosa
Test: Antibacterial activity against Pseudomonas aeruginosa NCIM 5029 after 18 to 20 hrs by broth dilution assay
Type: functional
Conditions: not given
Outline: as §2

MIC [mg/L]	Compound
25 (≈ 31.2 µM)	CCCCCCCCCCCC(=O)N[C@H](/C=C/C(=O)N[C@@H](CCCCN)C(=O)N[C@H](/C=C/C(=O)N[C@@H](CCCCN)C(N)=O)Cc1ccccc1)Cc1ccccc1

Tested on: Escherichia coli
Test: Antibacterial activity against Escherichia coli K-12 NCIM 2563 after 18 to 20 hrs by broth dilution assay
Type: functional
Conditions: not given
Outline: as §2

MIC [mg/L]	Compound
25 (≈ 31.2 µM)	CCCCCCCCCCCC(=O)N[C@H](/C=C/C(=O)N[C@@H](CCCCN)C(=O)N[C@H](/C=C/C(=O)N[C@@H](CCCCN)C(N)=O)Cc1ccccc1)Cc1ccccc1

Tested on: Staphylococcus aureus
Test: Antibacterial activity against Staphylococcus aureus NCIM 5021 after 18 to 20 hrs by broth dilution assay
Type: functional
Conditions: not given
Outline: as §2

MIC [mg/L]	Compound
25 (≈ 31.2 µM)	CCCCCCCCCCCC(=O)N[C@H](/C=C/C(=O)N[C@@H](CCCCN)C(=O)N[C@H](/C=C/C(=O)N[C@@H](CCCCN)C(N)=O)Cc1ccccc1)Cc1ccccc1

Tested on: Candida albicans
Test: Antifungal activity against Candida albicans NCIM 3471 assessed as disruption of cell membrane by atomic force microscopic analysis
Type: functional, organism-based
Conditions: not given
Outline: as §1

Compound	Activity
CCCCCCCCCCCC(=O)N[C@H](/C=C/C(=O)N[C@@H](CCCCN)C(=O)N[C@H](/C=C/C(=O)N[C@@H](CCCCN)C(N)=O)Cc1ccccc1)Cc1ccccc1	Active

Tested on: Escherichia coli
Test: Antibacterial activity against Escherichia coli NCIM 2065 after 18 to 20 hrs by broth dilution assay
Type: functional
Conditions: not given
Outline: as §2

MIC [mg/L]	Compound
25 (≈ 31.2 µM)	CCCCCCCCCCCC(=O)N[C@H](/C=C/C(=O)N[C@@H](CCCCN)C(=O)N[C@H](/C=C/C(=O)N[C@@H](CCCCN)C(N)=O)Cc1ccccc1)Cc1ccccc1

Tested on: Cryptococcus neoformans
Test: Antifungal activity against Cryptococcus neoformans NCIM 3542 after 48 to 72 hrs
Type: functional
Conditions: not given
Outline: as §3

MIC [mg/L]	Compound
6.25 (≈ 7.79 µM)	CCCCCCCCCCCC(=O)N[C@H](/C=C/C(=O)N[C@@H](CCCCN)C(=O)N[C@H](/C=C/C(=O)N[C@@H](CCCCN)C(N)=O)Cc1ccccc1)Cc1ccccc1
